How the values were obtained:
[1] = Exclusion parameter (base pairs); assay type: ADME
In short: (§1)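 DNA titrations were run at constant anthraquinone concentration while the DNA/drug ratio was varied, at 25 °C in 10 mM Tris pH 7.0 with 1 mM EDTA and NaCl added to set ionic strength. Binding was followed by fluorescence quenching, or by absorbance at 500–750 nm for non-fluorescent drugs. McGhee–von Hippel analysis gave the intrinsic constant K and the exclusion parameter n.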

Nucleic Acid = test: Intrinsic Binding constant of compound to DNA at pH 7 and 25 Centigrade; assay type: functional; settings: Bos taurus; in short: as §1
HL-60 = test: Effective concentration against cell growth of HL60 cell line by 50%; assay type: functional; settings: Homo sapiens, HL-60, read-out: ED50
In short: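 HL60 cells grown in RPMI-1640 with 10% fetal calf serum. Exponentially growing cells were exposed to drug for 1 h at 37 °C. Survival was read either by MTT, after washing and 96 h culture in drug-free medium, or by cell counting after 72 h culture. Value is the drug concentration inhibiting cell growth by 50%.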

HeLa = test: Effective concentration against cell growth of HeLa cell line by 50%; assay type: functional; settings: Homo sapiens, read-out: ED50
In short: (§2)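 HeLa and L1210 cells grown in Dulbecco's modified Eagle's medium with 5% fetal calf serum, antibiotics and L-glutamine. Exponentially growing cells were exposed to drug for 1 h at 37 °C. Growth was scored by MTT, after washing and 96 h drug-free culture, or by cell counting after 72 h. Value is the concentration giving 50% growth inhibition.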

L1210 = test: Effective concentration against cell growth of L1210 cell line by 50%; assay type: functional; settings: Mus musculus, L1210, read-out: ED50; in short: as §2
[2] = Exclusion parameter (base pairs; assay type: ADME
In short: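 Fluorometric titration at 25 °C in 10 mM Tris pH 7.0, 1 mM EDTA, NaCl set to the chosen ionic strength. DNA/drug ratio varied at constant drug concentration by mixing drug-alone and drug-plus-DNA solutions. Nonfluorescent drugs followed spectrophotometrically at 500–750 nm. Data fitted by McGhee–von Hippel to give K and the exclusion parameter n.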

NCC(=O)Nc1ccc(N)c2c1C(=O)c1ccccc1C2=O
Exclusion parameter [1]: 2.1 | K x10e-5 (Nucleic Acid): 3.6 M⁻¹ | EC50 (HL-60): 2000 nM | EC50 (HeLa): 2700 nM | EC50 (L1210): 310 nM

NCCCC[C@H](N)C(=O)NCC(=O)Nc1ccc(NC(=O)CNC(=O)[C@@H](N)CCCCN)c2c1C(=O)c1ccccc1C2=O
Exclusion parameter [1]: 2.3 | K x10e-5 (Nucleic Acid): 17.5 M⁻¹ | EC50 (HL-60): > 100000 nM | EC50 (HeLa): > 100000 nM

O=C1c2ccccc2C(=O)c2c(NCCNCCO)ccc(NCCNCCO)c21 [AMETANTRONE]
Exclusion parameter [2]: 2.7 | K x10e-5 (Nucleic Acid): 3.4 M⁻¹ | EC50 (HL-60): 880 nM | EC50 (HeLa): 3100 nM | EC50 (L1210): 100 nM

NCC(=O)Nc1ccc(NC(=O)CN)c2c1C(=O)c1ccccc1C2=O
Exclusion parameter [1]: 2.3 | K x10e-5 (Nucleic Acid): 2.2 M⁻¹ | EC50 (HL-60): 1900 nM | EC50 (HeLa): 1600 nM | EC50 (L1210): 900 nM

NCC(=O)NCC(=O)NCC(=O)Nc1ccc(NC(=O)CNC(=O)CNC(=O)CN)c2c1C(=O)c1ccccc1C2=O
Exclusion parameter [1]: 2.4 | K x10e-5 (Nucleic Acid): 2.4 M⁻¹

NCCCCC(N)C(=O)NCC(=O)Nc1ccc(NC(=O)CNC(=O)C(N)CCCCN)c2c1C(=O)c1ccccc1C2=O (configuration not stated)
Exclusion parameter [1]: 2.4 | K x10e-5 (Nucleic Acid): 33 M⁻¹ | EC50 (HL-60): > 100000 nM | EC50 (HeLa): > 100000 nM

NC(Cc1c[nH]c2ccccc12)C(=O)NCC(=O)Nc1ccc(NC(=O)CNC(=O)C(N)Cc2c[nH]c3ccccc23)c2c1C(=O)c1ccccc1C2=O (configuration not stated)
EC50 (HL-60): 28000 nM

NCC(=O)NCC(=O)Nc1ccc(NC(=O)CNC(=O)CN)c2c1C(=O)c1ccccc1C2=O
Exclusion parameter [1]: 2.5 | K x10e-5 (Nucleic Acid): 2.4 M⁻¹ | EC50 (HL-60): 2300 nM | EC50 (HeLa): 2400 nM | EC50 (L1210): 800 nM

NCC(=O)NCC(=O)Nc1ccc(N)c2c1C(=O)c1ccccc1C2=O
Exclusion parameter [1]: 2.2 | K x10e-5 (Nucleic Acid): 1.7 M⁻¹ | EC50 (HL-60): 2000 nM | EC50 (HeLa): 2700 nM | EC50 (L1210): 240 nM

N[C@@H](Cc1c[nH]c2ccccc12)C(=O)NCC(=O)Nc1ccc(NC(=O)CNC(=O)[C@@H](N)Cc2c[nH]c3ccccc23)c2c1C(=O)c1ccccc1C2=O
EC50 (HL-60): 30000 nM
